Source: ChEMBL document CHEMBL1122629, “Potent and selective antagonists of the antidiuretic responses to arginine-vasopressin based on modifications of [1-(beta-mercapto-beta,beta-pentamethylenepropionic acid),2-D-isoleucine,4- valine]arginine-vasopressin at position 4” (J Med Chem, 1984)

How the values were obtained:
Rattus norvegicus [1] = experiment: Compound was evaluated in vivo for anti-vasopressor activity in rats and pA2 value is negative logarithm of effective dose (ED); assay type: functional, organism-based; settings: read-out: pA2 (converted)
Procedure, shortened: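 Intravenous vasopressor assay in phenoxybenzamine-treated rats under urethane anaesthesia, agonist USP posterior pituitary reference standard. ED is the dose (nmol/kg) that reduces the response to 2x units of agonist to that of 1x unit given before antagonist. […] Means ± SE, number of assays given.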

Rattus norvegicus [2] = organism: Rattus norvegicus; experiment: In vitro anti-oxytocic activity on isolated rat uteri in absence of Mg2+. pA2 value is negative logarithm of effective dose (ED); assay type: functional; settings: read-out: pA2 (converted)
Procedure, shortened: (§1)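 Isolated rat uterus, with USP posterior pituitary reference standard as agonist. Antagonism expressed as pA2.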

Rattus norvegicus [3] = organism: Rattus norvegicus; experiment: Antidiuretic activity in rats and pA2 value is negative logarithm of effective dose (ED); assay type: functional, organism-based; settings: Urine, read-out: pA2 (converted)
Procedure, shortened: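 Antidiuretic assay in rats under ethanol anaesthesia against the USP posterior pituitary reference standard. Standard given 20 min after antagonist, or 10 min for analogues lacking agonism. Each peptide given at a high and a low dose. ED is the dose (nmol/kg) that cuts the response to 2x units of agonist to the response to 1x unit given before antagonist. […] Means ± SE, n assays.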

Rattus norvegicus [4] = organism: Rattus norvegicus; experiment: Anti-oxytocic activity on isolated rat uterus in presence of 0.5 mM of Mg2+. pA2 value is negative logarithm of effective dose (ED); assay type: functional; settings: read-out: pA2 (converted); procedure, shortened: as §1
Rattus norvegicus [5] = organism: Rattus norvegicus; experiment: Anti-oxytocic activity in rat uterus pA2 value is negative logarithm of effective dose (ED); assay type: functional, organism-based; settings: read-out: pA2 (converted)
Rattus norvegicus [6] = organism: Rattus norvegicus; experiment: Anti-oxytocic activity on isolated rat uterus in absence of Mg2+. pA2 value is negative logarithm of effective dose (ED); assay type: functional; settings: read-out: pA2 (converted); procedure, shortened: as §1
Rattus norvegicus [7] = experiment: Compound was evaluated in vivo for anti-oxytocic activity in rat uteri. pA2 value is negative logarithm of effective dose (ED); assay type: functional, organism-based; settings: read-out: pA2 (converted)
Procedure, shortened: (§2)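 Rat uterus in situ, with synthetic oxytocin as agonist. ED is the dose (nmol/kg) that lowers the response to 2x units of agonist to that of 1x unit given before antagonist.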

Rattus norvegicus [8] = experiment: Evaluated in vivo for logarithm effective dose (ED); assay type: functional, organism-based
Rattus norvegicus [9] = experiment: Compound was evaluated in vivo for anti-oxytocic activity in rat uterus. pA2 value is negative logarithm of effective dose (ED); assay type: functional, organism-based; settings: read-out: pA2 (converted); procedure, shortened: as §2

Row | SMILES | Kb (Rattus norvegicus [1]) [nM] | Kb (Rattus norvegicus [2]) [nM] | Kb (Rattus norvegicus [3]) [nM] | Kb (Rattus norvegicus [4]) [nM] | Kb (Rattus norvegicus [5]) [nM] | Kb (Rattus norvegicus [6]) [nM] | Kb (Rattus norvegicus [7]) [nM] | in vivo pA2 effective dose (as concentration) (Rattus norvegicus [8]) [nM] | Kb (Rattus norvegicus [9]) [nM]
1 | CC[C@@H]1NC(=O)[C@H](Cc2ccccc2)NC(=O)[C@@H]([C@H](C)CC)NC(=O)CC2(CCCCC2)SSC[C@@H](C(=O)N2CCC[C@H]2C(=O)N[C@@H](CCCN=C(N)N)C(=O)NCC(N)=O)NC(=O)[C@H](CC(N)=O)NC1=O | 186 | 32.4 | 6.03 | 93.3 | 224 | – | – | – | –
2 | CC[C@@H](C)[C@H]1NC(=O)CC2(CCCCC2)SSC[C@@H](C(=O)N2CCC[C@H]2C(=O)N[C@@H](CCCN=C(N)N)C(=O)NCC(N)=O)NC(=O)[C@H](CC(N)=O)NC(=O)[C@H]([C@@H](C)CC)NC(=O)[C@H](Cc2ccccc2)NC1=O | 380 | – | 9.12 | 15.1 | – | 33.9 | 126 | – | –
3 | CC[C@@H](C)[C@H]1NC(=O)CC2(CCCCC2)SSC[C@@H](C(=O)N2CCC[C@H]2C(=O)N[C@@H](CCCN=C(N)N)C(=O)NCC(N)=O)NC(=O)[C@H](CC(N)=O)NC(=O)[C@H]([C@@H](C)O)NC(=O)[C@H](Cc2ccccc2)NC1=O | – | – | 12.3 | 20.4 | – | 7.94 | – | 148 | 135
